# Source: ChEMBL document CHEMBL3085637, “Synthesis and anticancer potential of certain novel 2-oxo-N'-(2-oxoindolin-3-ylidene)-2H-chromene-3-carbohydrazides” (Eur J Med Chem, 2013)
# Test system: HT-29
# Assay: Inhibition of side population in human HT-29 cells at 100 uM after 90 mins using vybrant dyecycle violet staining by FACS analysis
# Format: functional
# Details: HT-29, 1.5 h
# How it was run: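 HT-29 cells were stained in medium with Vybrant DyeCycle Violet for 90 min at 37 °C, centrifuged and washed with medium. Side-population cells were identified by flow cytometry histograms. The reference control was verapamil, which blocks the transporter responsible for dye exclusion. Results are % side-population inhibition ± SD.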
compound,measurement,value
COc1ccc(CCN(C)CCCC(C#N)(c2ccc(OC)c(OC)c2)C(C)C)cc1OC (stereo unspecified),inhibition at 100 µM,95%
